Data taken from ChEMBL document CHEMBL2029285, “Structure-based design of novel class II c-Met inhibitors: 1. Identification of pyrazolone-based derivatives” (J Med Chem, 2012).
pIC50, pKi: −log10 of the molar value. Each block holds one compound with its values, some of them ahead of it.

Tests used:
[1] = target: Vascular endothelial growth factor receptor 2 (Homo sapiens, UniProt P35968); assay: Inhibition of VEGFR2
[2] = target: Insulin-like growth factor 1 receptor (Homo sapiens) (UniProt P08069); assay: Inhibition of IGF1R
[3] = Clearance in Sprague-Dawley rat at 2 mg/kg, iv; type: ADME, organism-based; set-up: dose 2 mg/kg, route intravenous; conditions: in vivo
Outline: (§1)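 Male Sprague-Dawley rats, 3 animals per study, given 2 mg/kg iv as a solution in DMSO. Clearance, steady-state volume and half-life were derived from plasma pharmacokinetics.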

[4] = Volume of distribution at steady-state in Sprague-Dawley rat at 2 mg/kg, iv; type: ADME, organism-based; set-up: dose 2 mg/kg, route intravenous; conditions: in vivo, read-out: Vdss; outline: as §1
[5] = Elimination half life in Sprague-Dawley rat at 2 mg/kg, iv; type: ADME, organism-based; set-up: dose 2 mg/kg, route intravenous; conditions: in vivo, read-out: beta t1/2 (converted); outline: as §1
[6] = Oral bioavailability in Sprague-Dawley rat at 5 mg/kg; type: ADME, organism-based; conditions: in vivo
Outline: (§2)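 Male Sprague-Dawley rats, 3 animals per study, dosed orally at 5 mg/kg as a suspension in 1% Tween 80, 99% OraPlus.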

[7] = AUC in Sprague-Dawley rat at 5 mg/kg, po; type: ADME, organism-based; set-up: dose 5 mg/kg, route oral; conditions: plasma; outline: as §2
Mus musculus [8] = assay: Inhibition of HGF-mediated c-met autophosphorylation in po dosed Balb/c mouse liver compound administered 2 hrs before and measured after 5 mins of HGF stimulation by electrochemiluminescent assay; type: functional
Outline: (§3)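 Balb/c mice were gavaged at 10, 30 or 100 mg/kg. At 2 h postdose, human HGF was injected iv and livers were harvested 5 min later. Phospho-c-Met was quantified by electrochemiluminescent assay and compared with vehicle + HGF. Mean ± SD, n = 3. Terminal plasma concentrations were measured.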

Mus musculus [9] = assay: Inhibition of HGF-mediated c-met autophosphorylation in Balb/c mouse liver at 10 mg/kg, po administered 2 hrs before and measured after 5 mins of HGF stimulation by electrochemiluminescent assay; type: functional; outline: as §3
[10] = target: T1, Hepatocyte growth factor receptor (Homo sapiens, UniProt P08581); assay: Inhibition of recombinant c-met-mediated gastrin phosphorylation by HTRF assay
[11] = target: T1, Hepatocyte growth factor receptor; assay: Inhibition of HGF-mediated c-met autophosphorylation in serum-starved human PC3 cells after 1 hr by electrochemiluminescent immunoassay; type: cell-based, PC-3

INH [1]: 6.2 nM
INH [2]: 65 nM
clearance [3]: 0.583 mL/min/kg
Vd [4]: 0.242 L/kg
half-life [5]: 4.6 h
bioavailability [6]: 94%
AUC [7]: 258 µM·h
Compound: COc1cc2nccc(Oc3ccc(NC(=O)c4c(C)n(C)n(-c5ccccc5)c4=O)cc3F)c2cc1OC
ED90 (Mus musculus [8]): < 30 mg/kg
inhibition (Mus musculus [8]): Dose-dependent effect
inhibition in vivo at 10 mg/kg (Mus musculus [9]): 85%

pKi [10]: 8.32
Compound: COc1ccc2c(OCc3nnc4ccc(-c5cc(F)c(F)c(F)c5)cn34)ccnc2c1

pKi [10]: < 4.70
pIC50 [11]: < 4.70
Compound: COc1cc2nccc(Oc3ccc(N(C)C(=O)c4c(C)n(C)n(-c5ccccc5)c4=O)cc3F)c2cc1OC

pKi [10]: 8.77
pIC50 [11]: 7.28
Compound: COc1cc2nccc(Oc3ccc(NC(=O)N4CCN(c5ccccc5)C4=O)cc3F)c2cc1OC

pKi [1]: 6.99
Compound: COc1cc2nccc(Oc3ccc(NC(=S)NC(=O)Cc4ccccc4)cc3F)c2cc1OC
